Measurements reported in article PMC10092221 (Journal of Clinical Pharmacology, 2022).
“And” between values parts separate entries of the source, which are not always exact repeats. Equal entries are not always repeated. Where two headings read alike, the source gives them in different places.

Assays:
[1] = Capmatinib/CMN288 pharmacokinetics, inhibition cohort; assay type: in vivo, human (healthy subjects); details: for AUCinf geometric mean ratio (90%CI) / AUClast geometric mean ratio (90%CI) / Cmax geometric mean ratio (90%CI): itraconazole + capmatinib 200 mg / capmatinib alone
Procedure, shortened: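 Inhibition cohort of healthy subjects (n = 27): a single fasted oral 200 mg dose on day 1, then a 4-day washout. Itraconazole 200 mg was given daily on days 5–14, and 200 mg test compound was dosed 1 h after the sixth itraconazole dose (day 10). Plasma was sampled serially to 96 h after each dose and assayed by validated LC-MS/MS (LLOQ ≈1.0 ng/mL). Test/reference ratios are antilogged point estimates with 2-sided 90%CIs.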

[2] = test system: OATP1B1; details: cited from earlier work
[3] = Safety assessment; assay type: in vivo, human (healthy subjects)
[4] = test system: MATE2K; details: read-out: Ki, MATE2K inhibition; in vitro; ref Novartis data on file; cited from earlier work
[5] = test system: MATE1; details: read-out: Ki, MATE1 inhibition; in vitro; ref Novartis data on file; cited from earlier work
[6] = healthy subjects, used for sample size; cited from earlier work
[7] = test system: OATP1B3; details: cited from earlier work
[8] = assay type: in vivo, human (healthy subjects); details: for Maximum increase of serum creatinine concentration from baseline: at 24 hours
Procedure, shortened: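 Blood was drawn from healthy subjects at 0, 2, 4, 8, 24, 48 and 72 h after the day-1 single fasted oral dose: 200 mg in the inhibition cohort, 400 mg in the induction cohort. Creatinine and cystatin C were measured in each sample. Change from baseline was summarized descriptively by time point.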

[9] = therapeutic dose 400 mg twice daily, cited from earlier work
[10] = Capmatinib/CMN288 pharmacokinetics, induction cohort; assay type: in vivo, human (healthy subjects); details: for AUC(0-inf): AUCinf; for AUC(0-t): AUClast; for AUCinf geometric mean ratio (90%CI) / AUClast geometric mean ratio (90%CI) / Cmax geometric mean ratio (90%CI): rifampicin + capmatinib 400 mg / capmatinib alone
Procedure, shortened: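 Healthy subjects (induction cohort, n = 26) received a single fasted oral 400 mg dose on day 1, then a 4-day washout. Rifampicin 600 mg was given daily on days 5–13, with 400 mg test compound coadministered with the sixth dose on day 10. Serial plasma was drawn to 72 h after each dose and frozen <–70°C. Parent and metabolite were measured by validated LC-MS/MS (LLOQ ≈1.0 ng/mL). Ratios are antilogged 90%CIs.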

[11] = capmatinib + itraconazole compared to capmatinib alone
[12] = inhibition cohort, healthy subjects, single oral capmatinib 200 mg + itraconazole 200 mg/day, plasma
[13] = inhibition cohort, healthy subjects, single oral capmatinib 200 mg alone, plasma
[14] = induction cohort N=26 (capmatinib 400 mg, rifampicin 600 mg/day)
[15] = inhibition cohort N=27 (capmatinib 200 mg, itraconazole 200 mg/day)
[16] = single dose 200 mg capmatinib, inhibition cohort
[17] = single dose 400 mg capmatinib, induction cohort
[18] = capmatinib + rifampicin compared to capmatinib alone
[19] = human, plasma, po, adjusted geometric mean, induction cohort, healthy subjects, single oral capmatinib 400 mg + rifampicin 600 mg/day, plasma
[20] = human, plasma, po, geometric mean (geometric CV%), induction cohort, healthy subjects, single oral capmatinib 400 mg + rifampicin 600 mg/day, plasma
[21] = human, plasma, po, mean (CV%), induction cohort, healthy subjects, single oral capmatinib 400 mg + rifampicin 600 mg/day, plasma
[22] = induction cohort, healthy subjects, single oral capmatinib 400 mg + rifampicin 600 mg/day, plasma
[23] = induction cohort, healthy subjects, single oral capmatinib 400 mg alone, plasma

In the case of CNC(=O)c1ccc(-c2cnc3ncc(Cc4ccc5ncccc5c4)n3n2)cc1F [Capmatinib], the “Increase of geometric mean AUCinf with itraconazole” value [1, 11] is reported as 42%, the “Increase of geometric mean AUClast with itraconazole” value [1, 11] is reported as 41% and the AUC(0-t) ([1]; human, plasma, po, 200 mg) is reported as 5430 ng·h/mL. The AUC(0-inf) ([1]; human, plasma, po, AUCinf, geometric mean (geometric CV%), inhibition cohort, healthy subjects, single oral capmatinib 200 mg + itraconazole 200 mg/day, plasma) was 7450 ng·h/mL, the Cmax ([1]; human, plasma, po, adjusted geometric mean, inhibition cohort, healthy subjects, single oral capmatinib 200 mg + itraconazole 200 mg/day, plasma) was 1300 ng/mL and the Cmax ([1]; human, plasma, po, geometric mean (geometric CV%), inhibition cohort, healthy subjects, single oral capmatinib 200 mg + itraconazole 200 mg/day, plasma) was 1290 ng/mL. The Cmax ([1]; human, plasma, po, mean (CV%), inhibition cohort, healthy subjects, single oral capmatinib 200 mg + itraconazole 200 mg/day, plasma) was 1410 ng/mL, the “AUCinf, adjusted geometric mean” value [1, 12] was 7360 ng·h/mL and the “AUCinf, mean (CV%)” value [1, 12] was 7680 (24.3) ng · h/mL. The “AUClast, adjusted geometric mean” value [1, 12] was 7340 ng·h/mL, the “AUClast, mean (CV%)” value [1, 12] was 7660 (24.5) ng · h/mL and the “CL/F, geometric mean (geometric CV%)” value [1, 12] was 26.8 (26.4) L/h. For the same molecule, the “CL/F, mean (CV%)” value [1, 12] was 27.8 (28.1) L/h, the “t1/2, geometric mean (geometric CV%)” value [1, 12] was 6.05 (31.3) h and the “t1/2, mean (CV%)” value [1, 12] was 6.34 (32.8) h. For the same molecule, the “tmax, median (range)” value [1, 12] was 2.00 (0.495–4.01) h, the “AUCinf, geometric mean (geometric CV%)” value [1, 13] was 5280 (30.6) ng · h/mL and the “AUClast, adjusted geometric mean” value [1, 13] was 5220 ng·h/mL. For the same molecule, the “AUClast, geometric mean (geometric CV%)” value [1, 13] was 5220 (30.6) ng · h/mL, the “CL/F, geometric mean (geometric CV%)” value [1, 13] was 37.9 (30.6) L/h and the “CL/F, mean (CV%)” value [1, 13] was 39.6 (33.4) L/h. For the same molecule, the “Cmax, adjusted geometric mean” value [1, 13] was 1260 ng/mL, the “Cmax, geometric mean (geometric CV%)” value [1, 13] was 1260 (46.9) ng/mL and the “Cmax, mean (CV%)” value [1, 13] was 1380 (40.4) ng/mL. The “Tmax, median” value [1, 13] was 1.00 h, the “tmax, median (range)” value [1, 13] was 1.00 (0.505–4.00) h and the “AUCinf geometric mean ratio (90%CI)” value [1] was 1.42 (1.33–1.52). For the same molecule, the “AUClast geometric mean ratio (90%CI)” value [1] was 1.41 (1.29–1.53), the “Cmax geometric mean ratio (90%CI)” value [1] was 1.03 (0.866–1.22) and the “AUCinf geometric mean ratio (90%CI)” value ([1]; listed as capmatinib) was 1.42. For the same molecule, the “AUClast geometric mean ratio (90%CI)” value ([1]; listed as capmatinib) was 1.41, the “Cmax geometric mean ratio (90%CI)” value ([1]; listed as capmatinib) was 1.03 and the “Tmax median difference (minimum to maximum differences)” value ([1]; itraconazole + capmatinib 200 mg vs capmatinib alone) was 0.489 (–3.02 to 3.00) h. The “Substrate of OATP1B1” value [2] was “not a substrate”, the Deaths ([3]; either treatment cohort) was “No deaths were reported” and the “Serious AEs” value ([3]; either treatment cohort) was “No serious AEs were reported”. The “AEs suspected to be related to the study treatment (any grade)” value [3, 14] was 10 subjects, the “Discontinued study treatment due to AEs” value [3, 14] was 1 subjects and the “AEs suspected to be related to the study treatment (any grade)” value [3, 15] was 13 subjects. For the same molecule, the “Amylase increased, grade 3” value [3, 15] was 1 subjects, the Ki [4] was 290 nM and the Ki [5] was 280 nM. The “Intrasubject coefficient of variation (CV%) for AUC” value [6] was 22.8%, the “Intrasubject coefficient of variation (CV%) for Cmax” value [6] was 29.9% and the “Substrate of OATP1B3” value [7] was “not a substrate”. For the same molecule, the “Change in serum creatinine” value ([8]; after a single dose of capmatinib, 3-day monitoring) was “transient increase”, the “Time at which serum creatinine returned to baseline” value [8, 16] was 48 h and the “Maximum increase of serum creatinine concentration from baseline” value [8, 16] was 21%. The “Time at which serum creatinine returned to baseline” value [8, 17] was 72 h, the “Maximum increase of serum creatinine concentration from baseline” value [8, 17] was 27.3% and the “Change in serum cystatin C concentration” value ([8]; single dose capmatinib 200 or 400 mg, both cohorts, 3-day monitoring) was “no change”. The Cmax ([9]; read-out: Steady-state Cmax, total) was 11.6 µM, the “Steady-state Cmax, unbound” value ([9]; unbound) was 0.464 µM and the “Decrease of geometric mean AUCinf with rifampicin” value [10, 18] was 66.5% and 67%. The “Decrease of geometric mean AUClast with rifampicin” value [10, 18] was 67.8%, the “Decrease of geometric mean Cmax with rifampicin” value [10, 18] was 55.9% and 55% and the Tmax ([10]; human, plasma, po, 400 mg) was 0.994 h. The AUC(0-inf) [10, 19] was 3850 ng·h/mL, the AUC(0-inf) [10, 20] was 3890 ng·h/mL and the AUC(0-inf) [10, 21] was 4050 ng·h/mL. It also gave an AUC(0-t) [10, 19] of 3720 ng·h/mL, an AUC(0-t) [10, 20] of 3720 ng·h/mL and an AUC(0-t) [10, 21] of 3860 ng·h/mL. The Cmax [10, 19] was 1350 ng/mL, the Cmax [10, 20] was 1350 ng/mL and the half-life ([10]; human, plasma, po, t1/2, mean (CV%), induction cohort, healthy subjects, single oral capmatinib 400 mg + rifampicin 600 mg/day, plasma) was 11.1 h. For the same molecule, the “CL/F, geometric mean (geometric CV%)” value [10, 22] was 103 (29.4) L/h, the “CL/F, mean (CV%)” value [10, 22] was 107 (26.1) L/h and the “Cmax, mean (CV%)” value [10, 22] was 1460 (43.4) ng/mL. The “t1/2, geometric mean (geometric CV%)” value [10, 22] was 10.3 (40.8) h, the “tmax, median (range)” value [10, 22] was 0.994 (0.478–2.00) h and the “CL/F, geometric mean (geometric CV%)” value [10, 23] was 35.4 (24.3) L/h. For the same molecule, the “CL/F, mean (CV%)” value [10, 23] was 36.4 (23.7) L/h, the “tmax, median (range)” value [10, 23] was 0.994 (0.461–3.00) h and the “AUCinf geometric mean ratio (90%CI)” value [10] was 0.335 (0.300–0.374). The “AUClast geometric mean ratio (90%CI)” value [10] was 0.322 (0.294–0.353), the “Cmax geometric mean ratio (90%CI)” value [10] was 0.441 (0.387–0.502) and the “AUCinf geometric mean ratio (90%CI)” value ([10]; listed as capmatinib) was 0.335. The “AUClast geometric mean ratio (90%CI)” value ([10]; listed as capmatinib) was 0.322 and the “Cmax geometric mean ratio (90%CI)” value ([10]; listed as capmatinib) was 0.441.
